# Rows were chosen to be rich in hits. Some 5.4% of all compounds tested hit in one or more screens of this group.
# Cav3 T inh: Cav3.2 calcium influx blockers – cell-based, Fluo-4 calcium fluorescence, FDSS, MLSMR library, primary screen. Voltage-dependent T-type calcium channel subunit alpha-1H (Homo sapiens), O95180. Cav3.2-expressing cells; hits give low values. B-score at 10 µM. hit rate 4% among 100,000;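 active means single-dose well whose peak fluorescence ratio is a statistical outlier from its plate by either plate-standardised score or position-corrected B-score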
# EphB4 ephrin blk: EphB4-ephrin-B2 interaction antagonists, primary screen, biochemical, TNYL-RAW peptide probe, fluorescence polarization; AID 720, 2007; inhibition, % at 7 µM; hit rate 0.15% among 97,000; Ephrin type-B receptor 4 (Homo sapiens), P54760; EphB4 LBD / TNYL-RAW-Alexa532 peptide;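 active means inhibition above the screen-wide mean inhibition plus 3 SD, cut at about 15% in these data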;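 further: 0% = DMSO wells and 100% = excess unlabeled TNYL-RAW peptide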
# hDAT+cocaine: changed hDAT dopamine uptake under cocaine IC80, either direction, primary screen, cocaine antagonist project, cell-based, LLC-PK1 hDAT, [14C]-dopamine uptake, MLSMR. LLC-PK1 hDAT cells, [14C]-dopamine uptake with cocaine IC80; actives deviate in either direction. B-score at 10 µM. hit rate 1.3% among 110,000. Sodium-dependent dopamine transporter (Homo sapiens), Q01959;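 active means Z score or B-score, a plate-position-corrected score, falls beyond the plate's 99.7% confidence bounds, in either direction; inactive means both scores lie inside the 99.7% bounds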;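 further: scored against the spread of the other compound wells on the same plate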
# HIV Rev-RRE inh: HIV-1 Rev-RRE binding inhibitors, primary screen, biochemical, FRET, protein-RNA interaction; P05866; Rev peptide-RRE RNA binding; inhibition, % at 8 µM; hit rate 0.79% among 97,000; AID 704, 2007;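 active means inhibition above the screen-wide mean plus 3 SD, cut at about 35% in these data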;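 further: 0% = median DMSO wells and 100% = median Neomycin B control wells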
# Target sequence (P05866 whole entry, looked up): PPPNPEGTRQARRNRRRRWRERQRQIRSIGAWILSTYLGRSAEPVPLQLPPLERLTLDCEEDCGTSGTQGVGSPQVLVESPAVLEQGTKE
#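 Test system: labelled RRE RNA duplex and labelled Rev peptide. Times: 5 min compound–RNA preincubation, then 15 min with peptide, 25 °C. Doses: single-dose 8 µM. Measured by: FRET, excitation 480 nm, emission 540 nm donor and 671 nm acceptor. Measure: % inhibition of FRET ratio versus controls.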
# The depositor's hits bear a star; nt = not tested or not shown.
SMILES,Cav3 T inh,EphB4 ephrin blk,hDAT+cocaine,HIV Rev-RRE inh
O=C(CSc1nnc(COc2ccc(Cl)cc2)o1)N1CCN(c2ccccc2)CC1,0.69,nt,-1.4,nt
CCOc1cc(C(=S)N2CCC(O)CC2)ccc1OS(=O)(=O)c1ccc(Br)cc1,-4.9*,10,0.43,7
O=C(CC1Oc2ccccc2NC1=O)NCCCN1CCN(C2CCCCC2)CC1 (stereo unspecified),0.52,-10,-0.38,2
CC1=CC(C)=Nc2ccccc2N1,1,-3,-0.15,47*
Cc1nn(C(C)C(=O)N2CCc3ccccc32)c(C)c1[N+](=O)[O-] (stereo unspecified),-2.5,3,0.062,4
Cc1ccc(NC(=O)COC(=O)C2CC2C)c(S(=O)(=O)N2CCCCC2)c1 (stereo unspecified),-1,-10,1.3,7
CCC(c1nnnn1C(C)(C)C)N1CCN(c2cc(Cl)ccc2C)CC1 (stereo unspecified),-3.8*,-7,-0.026,3
CC(C)[C@@H]1NC(=O)c2cc([N+](=O)[O-])cc(I)c2NCCCC[C@@H](C(=O)NC(CC(=O)O)C(N)=O)NC(=O)[C@H](CO)NC1=O (stereo partly specified),-0.019,nt,-0.28,nt
CCN(CCNC(=O)C1CCN(Cc2nc(-c3ccc(Cl)cc3)oc2C)CC1)c1ccccc1,-8.4*,-5,0.0084,-5
Cc1ccc2c(CC(=O)OCc3csc(C)n3)coc2c1,0.083,-6,-7.4*,1
Cc1nc(C)n(CC(O)COc2ccc3c(c2)CCC3)n1 (stereo unspecified),-0.0068,5,0.043,-6
CCOC(=O)c1c(-c2ccccc2)csc1NC(=O)C1CCCO1 (stereo unspecified),0.033,-1,0.26,14
O=C(Nc1ccc(Cl)c(C(F)(F)F)c1)[C@@H]1CC=C[C@@H]2CCN(C3CC3)C(=O)[C@@H]21,-0.43,nt,-0.73,nt
CCOC(=O)c1c(-c2cccc(C)c2)csc1NC(=O)C1CC=CCC1C(=O)O (stereo unspecified),-8.9*,-3,-0.017,-1
N#Cc1c(NCCO)nc(NCc2ccccc2)c2c1CCN(Cc1ccccc1)C2,-3.6*,-12,0.1,8
C/C(=N\Nc1nc2c(s1)CCCC2)c1ccccc1,-0.2,1,2.8,-5
CCOc1ccc(C2C=C(c3ccc(C)cc3)Nc3nnnn32)cc1 (stereo unspecified),-0.11,0,-0.19,39*
O=C(NC1CCCCC1)C1CC=CCC1C(=O)OCC(Cl)=C(Cl)Cl (stereo unspecified),-7.5*,-6,0.29,3
Cc1ccc(C(=O)CN2/C(=C(\O)c3ccccc3)C(=O)c3ccccc3S2(=O)=O)c(C)c1,-5.9*,2,1.2,12
N#Cc1sc2nc(-c3ccccc3)cc(-c3ccco3)c2c1N,-0.63,1,-0.67,37*
CCOc1ccccc1C(=O)N1CCN(C(c2ccccc2)c2ccccc2)CC1,-4.7*,-3,-0.49,2
CC(C)NC(=O)c1c(CSc2ccccc2)noc1C(=O)NCc1ccccc1,-0.77,nt,2.8*,nt
Cc1ccc2nc(N3C(=O)C(O)=C(C(=O)c4ccco4)C3c3cccs3)sc2c1 (stereo unspecified),-3.1*,2,1.1,9
COc1ccccc1N1CCN(C(=O)Nc2cccc(Cl)c2)CC1,-1.3,0,-0.092,4
OCCN1CCN(CCCN2c3ccccc3Sc3ccc(C(F)(F)F)cc32)CC1,0.11,nt,-0.57,nt
SMILES,Cav3 T inh,EphB4 ephrin blk,hDAT+cocaine,HIV Rev-RRE inh
Cc1ccc2c(CC(=O)NCc3ccco3)coc2c1C,-9.4*,6,-0.02,7
COc1ccc(OCc2nnc(SCC(=O)N3c4ccccc4Sc4ccc(Cl)cc43)o2)cc1,-4.4*,-6,-0.82,2
Cc1nc(NS(=O)(=O)c2ccc(Br)cc2)c2c3c(sc2n1)CCC3,-4.6*,-1,-0.52,-1
Cc1ccc(SC/C(O)=C(\C#N)c2nc3ccccc3s2)cc1,-4.4*,0,-0.26,-2
CCN(CC)S(=O)(=O)c1cccc(-c2nnc(SCc3nnc(-c4ccccc4)o3)n2C)c1,1.9,1,-0.76,8
CCCCOc1ccccc1NC(=O)Cn1c(-c2nonc2N)nc2ccccc21,-4.2*,nt,-0.0049,nt
CN(C)/C=C(\C=N\OCc1ccc(Cl)cc1Cl)C(=O)Nc1ccc(Cl)c(Cl)c1,0.19,5,-0.051,6
O=c1[nH]cnc2nc(-c3ccccc3)c(-c3ccccc3)nc12,1.7,-3,1.6,2

# From PubChem BioAssay
